Assay results taken from ChEMBL document CHEMBL5154715, “Phenolic Lipids Derived from Cashew Nut Shell Liquid to Treat Metabolic Diseases” (J Med Chem, 2022).
The source made the active and inactive calls. No cut-off for these calls is given here.

Key:
[1] = Tmax in C57BL/6 mouse at 40 mg/kg, ip […] by LC-MS/MS analysis; format: ADME, organism-based; conditions: in vivo
[2] = target: T1, Peroxisome proliferator-activated receptor gamma (Mus musculus) (UniProt P37238); test: Agonist activity at human PPARgamma in mouse 3T3-L1 cells assessed as induction of Adipoq-mRNA expression at 25 uM incubated for 11 days by quantitative real-time PCR analysis; conditions: filed as agonist, time 11.0 day
T1 sequence (whole entry): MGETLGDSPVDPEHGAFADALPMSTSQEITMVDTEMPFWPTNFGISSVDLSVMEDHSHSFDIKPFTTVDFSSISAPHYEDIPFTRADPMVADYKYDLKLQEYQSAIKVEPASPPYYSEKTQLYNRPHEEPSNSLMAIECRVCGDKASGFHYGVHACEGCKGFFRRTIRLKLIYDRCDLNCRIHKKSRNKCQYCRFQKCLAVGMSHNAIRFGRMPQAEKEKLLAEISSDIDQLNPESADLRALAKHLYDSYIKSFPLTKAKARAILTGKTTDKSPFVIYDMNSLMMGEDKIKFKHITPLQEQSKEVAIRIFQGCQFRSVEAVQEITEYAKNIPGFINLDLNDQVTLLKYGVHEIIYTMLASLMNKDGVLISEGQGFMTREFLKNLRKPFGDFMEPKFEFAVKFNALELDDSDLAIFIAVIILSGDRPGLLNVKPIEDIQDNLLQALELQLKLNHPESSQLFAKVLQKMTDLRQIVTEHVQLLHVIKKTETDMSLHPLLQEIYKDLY

[3] = target: T1, Peroxisome proliferator-activated receptor gamma (Mus musculus); test: Agonist activity at human PPARgamma in mouse 3T3-L1 cells assessed as induction of Glut4 mRNA expression at 25 uM incubated for 11 days by quantitative real-time PCR analysis; conditions: filed as agonist, time 11.0 day
[4] = test system: Danio rerio; test: In vivo agonist activity at human GFP-tagged PPARalpha in transgenic zebrafish assessed as increase in GFP expression in muscle at 0.5 uM measured after 14 hrs by microscopy
[5] = Terminal half life in C57BL/6 mouse at 100 mg/kg, po measured upto 24 hrs by LC-MS/MS analysis; format: ADME, organism-based; conditions: in vivo, read-out: beta t1/2 (converted)
In short: (§1)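 Single oral dose given in peanut butter pellets to WT male C57Bl/6 mice acclimated 7 days to drug-free pellets; n = 4 per time point. Saphenous blood at 0.25–2 h, terminal collection at 4–38 h. Plasma extracted with methanol containing internal standard, LC-MS/MS with negative-ion ESI MRM. Parameters reported as mean ± SEM; Frel is oral vs IP.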

[6] = target: T2, Peroxisome proliferator-activated receptor alpha (Mus musculus) (UniProt P23204); test: Agonist activity at human PPARalpha in mouse hepatocytes assessed as induction of cd36 mRNA expression at 50 uM incubated for 16 hrs by quantitative real-time PCR analysis; format: cell-based; conditions: Hepatocyte, filed as agonist
T2 sequence (whole entry): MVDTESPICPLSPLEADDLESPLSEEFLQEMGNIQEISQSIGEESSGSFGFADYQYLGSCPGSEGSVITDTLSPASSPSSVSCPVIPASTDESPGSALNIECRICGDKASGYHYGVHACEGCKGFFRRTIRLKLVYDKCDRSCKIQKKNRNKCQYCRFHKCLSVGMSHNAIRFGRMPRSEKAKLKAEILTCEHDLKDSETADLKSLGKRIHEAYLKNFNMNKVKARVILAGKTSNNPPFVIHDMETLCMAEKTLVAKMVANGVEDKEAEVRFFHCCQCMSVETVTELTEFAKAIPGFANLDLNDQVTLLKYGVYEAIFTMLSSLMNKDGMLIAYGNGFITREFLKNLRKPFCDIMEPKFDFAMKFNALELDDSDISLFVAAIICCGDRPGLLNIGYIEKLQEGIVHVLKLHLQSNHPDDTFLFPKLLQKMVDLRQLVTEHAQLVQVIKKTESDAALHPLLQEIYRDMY
In short: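 Collagenase-perfused mouse primary hepatocytes from WT mice, plated 2 h in attachment medium, overnight in M199 with 5% charcoal-stripped FBS and 1 nM insulin. Treated next day in serum-free M199 with 50 μM compound for 16 h. RNA qPCR (SYBR Green), comparative Ct method.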

[7] = test system: Danio rerio; test: In vivo agonist activity at human GFP-tagged PPARalpha in transgenic zebrafish assessed as increase in GFP expression in brain at 0.5 uM measured after 14 hrs by microscopy
[8] = Terminal half life in C57BL/6 mouse at 40 mg/kg, ip […] by LC-MS/MS analysis; format: ADME, organism-based; conditions: in vivo, read-out: beta t1/2 (converted)
[9] = Apparent oral clearance in C57BL/6 mouse at 100 mg/kg, po measured upto 24 hrs by LC-MS/MS analysis; format: ADME, organism-based; conditions: in vivo; in short: as §1
[10] = Cmax in C57BL/6 mouse at 40 mg/kg, ip measured upto 24 hrs by LC-MS/MS analysis; format: ADME, organism-based; design: dose 40 mg/kg, time < 24 hrs, route ip; conditions: in vivo
In short: (§2)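 Single IP dose in 5% DMSO/5% Tween-80/90% saline to WT male C57Bl/6 mice, 7–10 months old; n = 4 per time point. Saphenous sampling at 0.08–0.5 h, then terminal trunk blood at 1–6 h. Plasma extracted with methanol plus internal standard and analyzed by LC-MS/MS; mean ± SEM.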

[11] = test system: Danio rerio; test: In vivo agonist activity at human GFP-tagged PPARalpha in transgenic zebrafish assessed as increase in GFP expression in yolk sac at 0.5 uM measured after 14 hrs by microscopy
[12] = Elimination rate constant in C57BL/6 mouse at 40 mg/kg, ip measured upto 24 hrs by LC-MS/MS analysis; format: ADME, organism-based; conditions: in vivo; in short: as §2
[13] = Tmax in C57BL/6 mouse at 100 mg/kg, po measured upto 24 hrs by LC-MS/MS analysis; conditions: in vivo
[14] = Relative bioavailability in C57BL/6 mouse at 100 mg/kg […] by LC-MS/MS analysis; format: ADME, organism-based; conditions: in vivo
[15] = AUC (0 to infinity) in C57BL/6 mouse at 40 mg/kg, ip measured upto 24 hrs by LC-MS/MS analysis; format: ADME, organism-based; design: time < 24 hrs, dose 40 mg/kg, route ip; conditions: in vivo; in short: as §2
[16] = test system: Danio rerio; test: In vivo agonist activity at human GFP-tagged PPARalpha in transgenic zebrafish assessed as increase in GFP expression in heart at 0.5 uM measured after 14 hrs by microscopy
[17] = test system: Danio rerio; test: In vivo agonist activity at human GFP-tagged PPARalpha in transgenic zebrafish assessed as increase in GFP expression in heart at 1.5 uM measured after 14 hrs by microscopy
[18] = test system: Danio rerio; test: In vivo agonist activity at human GFP-tagged PPARalpha in transgenic zebrafish assessed as increase in GFP expression in yolk sac at 1.5 uM measured after 14 hrs by microscopy
[19] = test system: Danio rerio; test: In vivo agonist activity at human GFP-tagged PPARalpha in transgenic zebrafish assessed as increase in GFP expression in brain at 0.7 uM measured after 14 hrs by microscopy

For CCCCCCCCCCCCCCCc1cccc(OC(C)(C)C(=O)O)c1, the Tmax [1] was 0.5 h, the Activity [2] was “Active” and the Activity [3] was “Active”. For the same molecule, the Activity [4] was “Active”, the half-life [5] was 2.3 h and the Activity [6] was “Active”. The Activity [7] was “Active”, the half-life [8] was 4 h and the CL/F [9] was 2.3 mL/min/kg. For the same molecule, the Cmax [10] was 102 µg/mL, the Activity [11] was “Active” and the k el at 24 h [12] was 4.83e-05 s⁻¹. For the same molecule, the Tmax [13] was 4 h, the bioavailability [14] was 38% and the AUC(0-inf) [15] was 748 µg·h/mL. For the same molecule, the Activity [16] was “Active”.
For CCCCCCCCCCCCCCCc1cccc(OC(C)=O)c1C(=O)O, the Activity [17] was “Active” and the Activity [18] was “Active”.
In the case of CCCCCC/C=C\CCCCCCCc1cccc(OC(C)(C)C(=O)O)c1, the Activity [19] is reported as “Active”.
